Measured values as given in ChEMBL document CHEMBL1765089, “A class of 5-benzylidene-2-phenylthiazolinones with high potency as direct 5-lipoxygenase inhibitors” (J Med Chem, 2011).
pIC50: −log10 of the molar value.

How the values were obtained:
[1] = target: T1, Polyunsaturated fatty acid 5-lipoxygenase (Homo sapiens, UniProt P09917); test: Inhibition of 5-lipoxygenase in human polymorphonuclear leukocytes assessed as inhibition of LTB4 production preincubated for 15 mins measured after 10 mins by HPLC method; type: cell-based; settings: pooled result: one value given for 2 cell lines, strains, targets or settings
T1 sequence (P09917 whole entry): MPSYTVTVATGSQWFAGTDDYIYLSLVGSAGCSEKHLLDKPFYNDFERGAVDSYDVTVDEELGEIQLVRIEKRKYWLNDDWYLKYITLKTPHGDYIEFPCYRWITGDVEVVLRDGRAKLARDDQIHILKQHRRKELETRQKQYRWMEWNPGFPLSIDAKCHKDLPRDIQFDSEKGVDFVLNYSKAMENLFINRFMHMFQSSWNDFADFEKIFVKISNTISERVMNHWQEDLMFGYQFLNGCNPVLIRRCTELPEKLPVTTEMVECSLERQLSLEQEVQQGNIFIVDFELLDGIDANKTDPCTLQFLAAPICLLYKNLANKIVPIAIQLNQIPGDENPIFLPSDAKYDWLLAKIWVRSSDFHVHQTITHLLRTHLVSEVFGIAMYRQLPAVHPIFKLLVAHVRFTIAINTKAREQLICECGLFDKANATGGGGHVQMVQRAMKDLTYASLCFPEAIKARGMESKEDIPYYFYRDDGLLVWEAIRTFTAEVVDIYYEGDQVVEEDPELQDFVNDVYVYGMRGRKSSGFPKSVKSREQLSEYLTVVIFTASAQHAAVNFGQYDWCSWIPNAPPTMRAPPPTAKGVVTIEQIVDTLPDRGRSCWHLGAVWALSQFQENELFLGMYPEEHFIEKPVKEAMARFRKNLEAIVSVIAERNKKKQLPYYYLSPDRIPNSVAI
How it was run: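 Isolated intact human polymorphonuclear leukocytes were preincubated with compound, then stimulated with 2.5 μM ionophore A23187 plus exogenous arachidonic acid (20 μM) to bypass cPLA₂ substrate supply. Three increasing concentrations were tested in three to five independent experiments and normalized to DMSO control. IC₅₀ was read by linear interpolation around 50% activity, reported as mean with SEM.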

[2] = target: T1, Polyunsaturated fatty acid 5-lipoxygenase; test: Inhibition of 5-lipoxygenase in S100 supernatant assessed as inhibition of LTB4 production preincubated for 15 mins measured after 10 mins by HPLC method
How it was run: (§1)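 Cell-free assay using the 100000g supernatant (S100) of human PMNL homogenates. Samples were preincubated with compound, then 5-LO product formation was started with 1 mM CaCl₂ plus 20 μM arachidonic acid. Three increasing concentrations were tested in three to five independent experiments and normalized to DMSO control. IC₅₀ was estimated by linear interpolation around 50% activity.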

[3] = target: T1, Polyunsaturated fatty acid 5-lipoxygenase; test: Inhibition of 5-lipoxygenase in S100 supernatant assessed as inhibition of (5(S)-hydroperoxy-6-trans-8,11,14-cis-eicosatetraenoic acid production preincubated for 15 mins measured after 10 mins by HPLC method; how it was run: as §1
[4] = target: T2, Polyunsaturated fatty acid 5-lipoxygenase (Homo sapiens) (UniProt P09917); test: Inhibition of 5-lipoxygenase in human polymorphonuclear leukocytes assessed as residual activity at 30 uM relative to control; type: cell-based
T2 sequence (whole entry): T1 sequence (P09917 whole entry)
How it was run: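 Intact isolated human PMNL were preincubated with compound, then 5-LO product formation was elicited with 2.5 μM A23187 and 20 μM exogenous arachidonic acid. Activity was expressed relative to DMSO control.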

[5] = target: T2, Polyunsaturated fatty acid 5-lipoxygenase (Homo sapiens); test: Inhibition of 5-lipoxygenase in S100 supernatant assessed as residual activity at 30 uM relative to control
How it was run: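 PMNL homogenate 100000g supernatant (S100) was preincubated with compound, then stimulated with 1 mM CaCl₂ and 20 μM arachidonic acid. 5-LO product formation was expressed relative to DMSO control.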

[6] = target: T1, Polyunsaturated fatty acid 5-lipoxygenase; test: Inhibition of 5-lipoxygenase

Compound | pIC50 [1] | pIC50 [2] | pIC50 [3] | Activity [4] | Activity [5] | pIC50 [6]
COc1ccc(/C=C2\SC(c3ccc(O)cc3)=NC2=O)cc1 | 5.77 | 6.19 | 6.19 | – | – | –
Cc1ccc(/C=C2\SC(Nc3ccc4ccccc4c3)=NC2=O)cc1 | < 4.52 | < 4.52 | < 4.52 | > 60% | > 60% | –
COc1ccc(/C=C2\SC(c3ccc(N)cc3)=NC2=O)cc1 | 5.71 | 6.20 | 6.20 | – | – | –
COc1cc(/C=C2\SC(c3ccccc3)=NC2=O)cc(Cl)c1O | 5.02 | 5.52 | 5.52 | – | – | –
O=C1/C(=C/C=C/c2ccco2)S/C(=N\c2ccccc2)N1c1ccccc1 | 4.52 | < 4.52 | < 4.52 | > 60% | > 60% | –
COc1ccc(/C=C2\SC(c3ccc(Cl)cc3)=NC2=O)cc1 | 6.55 | 7.05 | 7.05 | – | – | –
COc1ccc(/C=C2\SC(N3CCCC3)=NC2=O)cc1 | < 4.52 | < 4.52 | < 4.52 | > 60% | > 60% | –
COC(=O)COc1ccc(/C=C2\SC(c3ccc(C)cc3)=NC2=O)cc1 | 5.68 | 6.72 | 6.72 | – | – | –
COc1cc(/C=C2\SC(c3ccc(C)cc3)=NC2=O)cc(Cl)c1O | < 5.00 | 5.57 | 5.57 | – | – | –
COc1ccc(/C=C2\SC(c3ccc(OC)cc3)=NC2=O)cc1 | 6.49 | 5.40 | 5.40 | – | – | –
COc1ccc(/C=C2\SC(c3ccc(C(C)=O)cc3)=NC2=O)cc1 | 6.26 | 6.96 | 6.96 | – | – | –
COc1ccc(/C=C2\SC(c3ccc(C)cc3)=NC2=O)c(OC)c1 | 5.69 | 6.01 | 6.01 | – | – | –
COC(=O)COc1ccc(C2=NC(=O)/C(=C/c3ccc(OC)cc3)S2)cc1 | 6.07 | 6.24 | 6.24 | – | – | –
COc1ccc(/C=C2\SC(c3ccc(C)cc3)=NC2=O)cc1 | 6.18 | 6.52 | 6.52 | – | – | –
Cc1ccc(C2=NC(=O)/C(=C/c3ccccc3)S2)cc1 | 6.14 | 6.46 | 6.46 | – | – | –
CC(C)(C)c1ccc(/C=C2\SC(c3ccccc3)=NC2=O)cc1 | 6.04 | 6.52 | 6.52 | – | – | –
COc1ccc(OC)c(/C=C2\SC(c3ccc(C)cc3)=NC2=O)c1 | 6.46 | 6.89 | 6.89 | – | – | –
Cc1ccc(C2=NC(=O)/C(=C/C=C/c3ccccc3)S2)cc1 | 6.40 | 6.64 | 6.64 | – | – | –

Compound | pIC50 [1] | pIC50 [2] | pIC50 [3] | Activity [4] | Activity [5] | pIC50 [6]
C/C(=C1/SC(O)=NC1=O)c1cc(-c2ccccc2)c(O)c(-c2ccccc2)c1 | – | – | – | – | – | < 5.00
CN(C)c1ccc(/C=C2\SC(N3CCCCC3)=NC2=O)cc1 | 4.70 | < 4.52 | < 4.52 | > 60% | > 60% | –
O=C1N=C(c2ccccc2)S/C1=C\c1c2ccccc2cc2ccccc12 | 5.37 | 6.52 | 6.52 | – | – | –
CCCOc1ccc(/C=C2\SC(N3CCCCCC3)=NC2=O)cc1 | 4.92 | 4.85 | 4.85 | – | – | –
COc1ccc(/C=C2\SC(c3cccc(C(C)=O)c3)=NC2=O)cc1 | 6.42 | 6.89 | 6.89 | – | – | –
COc1cccc(/C=C2\SC(c3ccc(C)cc3)=NC2=O)c1O | 6.10 | 5.89 | 5.89 | – | – | –
CCOc1cc(/C=C2\SC(c3ccc(C)cc3)=NC2=O)cc(Cl)c1O | 5.54 | 5.90 | 5.90 | – | – | –
COc1cccc(/C=C2\SC(c3ccccc3)=NC2=O)c1O | 6.32 | 6.27 | 6.27 | – | – | –
COc1ccc(/C=C2\SC(c3cccc(F)c3)=NC2=O)cc1 | 6.62 | 6.92 | 6.92 | – | – | –
O=C1N=C(c2ccc(Cl)cc2)S/C1=C\c1ccc(O)cc1 | 6.40 | 6.96 | 6.96 | – | – | –
Cc1ccc(C2=NC(=O)/C(=C/c3cccc(Cl)c3)S2)cc1 | 6.24 | 6.52 | 6.52 | – | – | –
COc1ccc(/C=C2\SC(c3ccc(C)cc3)=NC2=O)c(OC)c1OC | 5.61 | 6.40 | 6.40 | – | – | –
CCOc1ccc(/C=C2\SC(c3ccccc3)=NC2=O)cc1 | 5.70 | 6.30 | 6.30 | – | – | –
COc1ccc(/C=C2\SC(c3ccccc3)=NC2=O)cc1 | 6.28 | 6.82 | 6.82 | – | – | –
COc1cc(Cl)cc(/C=C2\SC(c3ccccc3)=NC2=O)c1O | 6.19 | 6.52 | 6.52 | – | – | –
COc1cc(/C=C2\SC(c3ccccc3)=NC2=O)cc([N+](=O)[O-])c1O | 5.36 | 5.52 | 5.52 | – | – | –
O=C1N=C(Nc2ccccc2)S/C1=C\c1ccccc1 | < 4.52 | < 4.52 | < 4.52 | > 60% | > 60% | –
